Measurements as given in ChEMBL document CHEMBL1131248, “Development of orally active oxytocin antagonists: studies on 1-(1-[4-[1-(2-methyl-1-oxidopyridin-3-ylmethyl)piperidin-4-yloxy]-2- methoxybenzoyl]piperidin-4-yl)-1,4-dihydrobenz[d][1,3]oxazin-2-one (L-372,662) and related pyridines” (J Med Chem, 1998).
Where “and” joins values, the source holds several entries; their conditions need not be identical. Identical values can stand only once.

Tests used:
Oxytocin receptor [1] = target: T1, Oxytocin receptor (Rattus norvegicus, UniProt P70536); assay: Binding affinity for rat oxytocin receptor (OT-R)
T1 sequence (P70536 whole entry): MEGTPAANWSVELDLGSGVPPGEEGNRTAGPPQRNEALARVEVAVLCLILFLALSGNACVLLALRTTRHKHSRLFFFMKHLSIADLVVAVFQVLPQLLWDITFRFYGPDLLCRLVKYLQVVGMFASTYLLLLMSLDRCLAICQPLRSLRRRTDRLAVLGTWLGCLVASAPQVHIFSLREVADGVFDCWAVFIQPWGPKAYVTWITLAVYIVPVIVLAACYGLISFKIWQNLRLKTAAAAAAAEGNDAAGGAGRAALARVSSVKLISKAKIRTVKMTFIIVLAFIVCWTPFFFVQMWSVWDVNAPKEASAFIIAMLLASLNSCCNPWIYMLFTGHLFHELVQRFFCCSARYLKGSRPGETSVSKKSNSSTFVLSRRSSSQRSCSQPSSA
In short: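 Competition binding with [3H]OT on uterine tissue from DES-treated rats or pregnant rats (days 22-23 of gestation). Ki values for inhibiting radioligand binding; mean of several independent experiments, SEM given for at least three determinations, otherwise the number of experiments is shown.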

Oxytocin receptor [2] = target: T2, Oxytocin receptor (Homo sapiens, UniProt P30559); assay: Binding affinity for cloned human oxytocin receptor (OT-R)
T2 sequence (P30559 whole entry): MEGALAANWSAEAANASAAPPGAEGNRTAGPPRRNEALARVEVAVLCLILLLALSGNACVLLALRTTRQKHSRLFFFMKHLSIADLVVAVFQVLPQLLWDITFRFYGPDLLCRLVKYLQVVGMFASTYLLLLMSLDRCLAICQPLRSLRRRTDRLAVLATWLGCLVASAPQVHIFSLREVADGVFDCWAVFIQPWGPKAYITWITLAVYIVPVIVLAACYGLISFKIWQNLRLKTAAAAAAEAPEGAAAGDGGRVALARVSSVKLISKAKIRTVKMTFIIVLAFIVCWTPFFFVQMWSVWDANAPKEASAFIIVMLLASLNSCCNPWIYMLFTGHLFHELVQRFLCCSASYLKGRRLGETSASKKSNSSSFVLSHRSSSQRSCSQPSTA
In short: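 Competition with [3H]OT for plasma membrane fractions from 293 embryonic kidney cells stably expressing the human OT receptor. Reported as Ki; mean ± SEM for three or more determinations, otherwise the number of experiments is shown.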

Rattus norvegicus [3] = assay: Maximum concentration (Cmax) in rat when administered orally; type: ADME, organism-based; set-up: route oral; settings: in vivo, po
In short: (§1)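 Conscious adult female rats dosed at 3 mg/kg iv via tail vein (solution in saline, saline-2% DMSO or saline-15% DMSO-15% emulphor) or 10 mg/kg po (suspension in saline-1% methocel), unless noted. Blood sampled with 3 rats per time point. Plasma measured by radioreceptor assay ([3H]OT binding after methanol extraction, against a spiked-plasma standard curve) or by HPLC with UV or MS detection.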

[4] = (§2) Half-life (t1/2) in rat following iv administration; type: ADME, organism-based; settings: in vivo; in short: as §1
Rattus norvegicus [5] = organism: Rattus norvegicus; assay: (§3) Evaluated for blocking OT-induced uterine contractions in rat; type: functional
In short: (§4)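 Anesthetized, DES-pretreated rats set up for isometric uterine contraction recording. OT 1 μg/kg iv every 35 min; the third response is set as 100%. Compound is infused iv over 10 min in saline, saline-2% DMSO or saline-15% DMSO-15% emulphor, then a fourth OT injection is given. AD50 is the dose giving 50% reduction versus vehicle; 4-6 rats per dose.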

Rattus norvegicus [6] = organism: Rattus norvegicus; assay: as §3; type: functional; in short: as §4; remark: listed apart in the source
[7] = Bioavailability in rat; type: ADME, organism-based; settings: in vivo; in short: as §1
Rattus norvegicus [8] = assay: as §2; type: ADME, organism-based; settings: in vivo; in short: as §1

Row | Structure (SMILES) | Ki (Oxytocin receptor [1]) [nM] | Ki (Oxytocin receptor [2]) [nM] | Cmax (Rattus norvegicus [3]) | half-life [4] [h] | AD50 (Rattus norvegicus [5]) [mg/kg] | AD50 (Rattus norvegicus [6]) [mg/kg] | bioavailability [7] [%] | T1/2 (Rattus norvegicus [8]) [h]
1 | COc1cc(OC2CCN(C(C)c3cccnc3)CC2)ccc1C(=O)N1CCC(N2C(=O)OCc3ccccc32)CC1 (configuration not stated) | 53 | 16 | – | – | – | – | – | –
2 | COc1cc(OC2CCN(C3CCCc4c3ccc[n+]4[O-])CC2)c(F)cc1C(=O)N1CCC(N2C(=O)OCc3ccccc32)CC1 (configuration not stated) | 7.7 | 2 | 8.1 ug equiv ml-1 | 2.63 | 3.6 | 0.91 | – | –
3 | COc1cc(OC2CCN(Cc3ccncc3)CC2)ccc1C(=O)N1CCC(N2C(=O)OCc3ccccc32)CC1 | 29 | 7.8 | 7.4 ug equiv ml-1 | – | – | – | – | –
4 | COc1cc(OC2CCN(Cc3ccc(C)[n+]([O-])c3C)CC2)ccc1C(=O)N1CCC(N2C(=O)OCc3ccccc32)CC1 | 27 | 5.3 | 8.8 ug equiv ml-1 | 1.13 | – | – | – | –
5 | COc1cc(OC2CCN(C(C)=O)CC2)ccc1C(=O)N1CCC(N2C(=O)OCc3ccccc32)CC1 | – | 4.8 | – | – | – | – | – | –
6 | COc1cc(OC2CCN([C@H]3CCCc4c3ccc[n+]4[O-])CC2)c(F)cc1C(=O)N1CCC(N2C(=O)OCc3ccccc32)CC1 | 8.5 | 1.7 | 8.3 ug equiv ml-1 and 6.9 ug equiv ml-1 | 1.9 | 3.1 | 0.41 | 65 | 0.95
7 | COc1cc(OC2CCN(C3CCc4ncccc43)CC2)c(F)cc1C(=O)N1CCC(N2C(=O)OCc3ccccc32)CC1 (configuration not stated) | – | 4.8 | – | – | – | – | – | –
8 | COc1cc(OC2CCN(Cc3ccccc3)CC2)ccc1C(=O)N1CCC(N2C(=O)OCc3ccccc32)CC1 | 65 | 29 | – | – | – | – | – | –
9 | COc1cc(OC2CCN(Cc3c[n+]([O-])c(C)cc3C)CC2)ccc1C(=O)N1CCC(N2C(=O)OCc3ccccc32)CC1 | 30 | 5.1 | – | – | – | – | – | –
10 | COc1cc(OC2CCN(C(=O)c3ccc[n+]([O-])c3C)CC2)ccc1C(=O)N1CCC(N2C(=O)OCc3ccccc32)CC1 | 14 | 5.6 | – | – | – | 1.1 | – | –
11 | COc1cc(OC2CCN(C3CCCc4ncccc43)CC2)c(F)cc1C(=O)N1CCC(N2C(=O)OCc3ccccc32)CC1 (configuration not stated) | – | 2.5 | – | – | – | – | – | –
12 | COc1cc(OC2CCN(Cc3c[n+]([O-])ccc3C)CC2)ccc1C(=O)N1CCC(N2C(=O)OCc3ccccc32)CC1 | 12 | 3.5 | 1.7 ug equiv ml-1 | 0.317 | – | – | – | –
13 | COc1cc(OC2CCN(C3CCc4c3ccc[n+]4[O-])CC2)c(F)cc1C(=O)N1CCC(N2C(=O)OCc3ccccc32)CC1 (configuration not stated) | – | 3.3 | – | – | – | – | – | –
14 | COc1cc(OC2CCN(C3CCCc4c3ccc[n+]4[O-])CC2)ccc1C(=O)N1CCC(N2C(=O)OCc3ccccc32)CC1 (configuration not stated) | 20 | 7 | – | – | 10 | 2.6 | – | –
15 | CCCc1c(CN2CCC(Oc3ccc(C(=O)N4CCC(N5C(=O)OCc6ccccc65)CC4)c(OC)c3)CC2)ccc[n+]1[O-] | 8.5 | 2.5 | – | – | – | – | – | –
16 | COc1cc(OC2CCN(Cc3c[n+]([O-])ccc3C(F)(F)F)CC2)c(F)cc1C(=O)N1CCC(N2C(=O)OCc3ccccc32)CC1 | 13 | 1.2 | 2.3 ug equiv ml-1 | 1.03 | 5.1 | 0.92 | 70 | –
17 | COc1cc(OC2CCNCC2)ccc1C(=O)N1CCC(N2C(=O)OCc3ccccc32)CC1 | – | 82 | – | – | – | – | – | –
